Source: ChEMBL document CHEMBL5724801, “EUbOPEN Chemogenomics Library - Multiplex” (2024)
“And” between values parts separate entries of the source, which are not always exact repeats. Equal entries are not always repeated.

tested on: U2OS; assay: Multiplex assay against U2OS; type: toxicity, cell-based; conditions: human, 12 h, 1 µM, compound concentration 1 uM
Outline: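 With compound added, live cells were imaged on a CQ1 microscope at 37°C and 5% CO2; staining with Hoechst33342, BioTracker Green Microtubule Cytoskeleton Dye, MitoTracker Red and Annexin V Alexa Fluor 680 had been done at seeding. The CellPathfinder machine-learning gating scheme split cells into Hoechst high-intensity objects or normal cells, normal cells into healthy, pyknosed or fragmented nuclei, and pyknosed cells into mitotic or apoptotic. The tubulin, mitochondrial-mass and membrane-permeability phenotypes are per cents of healthy-nucleus cells.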

Structure (SMILES) | Population Apoptotic (%) | Population Fragmented Nuclei (%) | Population Healthy Nuclei (%) | Population Hoechst High Intensity Objects (%) | Population Membrane Permeable-Phenotype (%) | Population Mitochondria Different-Phenotype (%) | Population Mitotic Cells (%) | Population Normal (%) | Population Pyknosed Nuclei (%) | Population Tubulin-Different-Phenotype (%)
N[C@@]1(C(=O)O)CO[C@H]2[C@H](C(=O)O)[C@H]21 [LY-379268] | 85% and 100% | 20% and 17% | 76% and 79% | 0% | 2% and 8% | 1% and 2% | 14% and 0% | 99% | 3% and 2% | 1% and 3%
CN1CCN2c3ccccc3Cc3ccccc3C2C1.Cl (stereo not given) [MIANSERIN HYDROCHLORIDE] | 91% and 83% | 35% and 16% | 56% and 77% | 3% and 1% | 7% and 3% | 4% and 3% | 8% and 16% | 96% and 98% | 7% and 5% | 5% and 2%

same assay, conditions: human, 12 h, 1 µM, compound concentration 1 uM

Structure (SMILES) | Total Cell Count
N[C@@]1(C(=O)O)CO[C@H]2[C@H](C(=O)O)[C@H]21 [LY-379268] | 211 and 108
CN1CCN2c3ccccc3Cc3ccccc3C2C1.Cl (stereo not given) [MIANSERIN HYDROCHLORIDE] | 162 and 109

same assay, conditions: human, 12 h, 10 µM, compound concentration 10 uM

Structure (SMILES) | Population Apoptotic (%) | Population Fragmented Nuclei (%) | Population Healthy Nuclei (%) | Population Hoechst High Intensity Objects (%) | Population Membrane Permeable-Phenotype (%) | Population Mitochondria Different-Phenotype (%) | Population Mitotic Cells (%) | Population Normal (%) | Population Pyknosed Nuclei (%) | Population Tubulin-Different-Phenotype (%)
N[C@@]1(C(=O)O)CO[C@H]2[C@H](C(=O)O)[C@H]21 [LY-379268] | 63% and 80% | 30% and 19% | 61% and 77% | 0% and 1% | 8% and 4% | 2% and 1% | 36% and 20% | 99% and 98% | 7% and 3% | 3% and 1%
CN1CCN2c3ccccc3Cc3ccccc3C2C1.Cl (stereo not given) [MIANSERIN HYDROCHLORIDE] | 78% and 86% | 23% and 12% | 68% and 77% | 2% and 1% | 7% and 1% | 3% and 2% | 21% and 13% | 97% and 98% | 8% and 10% | 4% and 0%

same assay, conditions: human, 12 h, 10 µM, compound concentration 10 uM

Structure (SMILES) | Total Cell Count
N[C@@]1(C(=O)O)CO[C@H]2[C@H](C(=O)O)[C@H]21 [LY-379268] | 264 and 143
CN1CCN2c3ccccc3Cc3ccccc3C2C1.Cl (stereo not given) [MIANSERIN HYDROCHLORIDE] | 277 and 152

same assay, conditions: human, 24 h, 1 µM, compound concentration 1 uM

Structure (SMILES) | Population Apoptotic (%) | Population Fragmented Nuclei (%) | Population Healthy Nuclei (%) | Population Hoechst High Intensity Objects (%) | Population Mitochondria Different-Phenotype (%) | Population Mitotic Cells (%) | Population Normal (%) | Population Pyknosed Nuclei (%) | Population Tubulin-Different-Phenotype (%) | Total Cell Count
N[C@@]1(C(=O)O)CO[C@H]2[C@H](C(=O)O)[C@H]21 [LY-379268] | 88% and 100% | 20% and 11% | 71% and 79% | 1% and 0% | 1% and 2% | 11% and 0% | 98% and 100% | 7% and 9% | 1% and 6% | 245 and 133
CN1CCN2c3ccccc3Cc3ccccc3C2C1.Cl (stereo not given) [MIANSERIN HYDROCHLORIDE] | 88% and 75% | 34% and 23% | 56% and 70% | 1% and 2% | 1% and 3% | 11% and 25% | 98% and 97% | 8% and 5% | 4% and 3% | 197 and 142

same assay, conditions: human, 24 h, 1 µM, compound concentration 1 uM

Structure (SMILES) | Population Membrane Permeable-Phenotype (%)
CN1CCN2c3ccccc3Cc3ccccc3C2C1.Cl (stereo not given) [MIANSERIN HYDROCHLORIDE] | 6% and 4%

same assay, conditions: human, 24 h, 10 µM, compound concentration 10 uM

Structure (SMILES) | Population Apoptotic (%) | Population Fragmented Nuclei (%) | Population Healthy Nuclei (%) | Population Hoechst High Intensity Objects (%) | Population Membrane Permeable-Phenotype (%) | Population Mitochondria Different-Phenotype (%) | Population Mitotic Cells (%) | Population Normal (%) | Population Pyknosed Nuclei (%) | Population Tubulin-Different-Phenotype (%)
N[C@@]1(C(=O)O)CO[C@H]2[C@H](C(=O)O)[C@H]21 [LY-379268] | 81% and 90% | 25% and 16% | 66% and 77% | 1% | 8% and 4% | 1% and 4% | 18% and 10% | 98% | 7% and 6% | 2% and 4%
CN1CCN2c3ccccc3Cc3ccccc3C2C1.Cl (stereo not given) [MIANSERIN HYDROCHLORIDE] | 69% and 93% | 21% and 13% | 68% and 77% | 1% and 2% | 9% and 7% | 2% and 3% | – | 98% and 97% | 10% and 8% | 2%

same assay, conditions: human, 24 h, 10 µM, compound concentration 10 uM

Structure (SMILES) | Total Cell Count
N[C@@]1(C(=O)O)CO[C@H]2[C@H](C(=O)O)[C@H]21 [LY-379268] | 284 and 165
CN1CCN2c3ccccc3Cc3ccccc3C2C1.Cl (stereo not given) [MIANSERIN HYDROCHLORIDE] | 319 and 183

same assay, conditions: human, 48 h, 1 µM, compound concentration 1 uM

Structure (SMILES) | Population Apoptotic (%) | Population Fragmented Nuclei (%) | Population Healthy Nuclei (%) | Population Hoechst High Intensity Objects (%) | Population Membrane Permeable-Phenotype (%) | Population Mitochondria Different-Phenotype (%) | Population Mitotic Cells (%) | Population Normal (%) | Population Pyknosed Nuclei (%) | Population Tubulin-Different-Phenotype (%)
N[C@@]1(C(=O)O)CO[C@H]2[C@H](C(=O)O)[C@H]21 [LY-379268] | 92% and 100% | 13% and 15% | 79% and 72% | 1% and 2% | 3% and 11% | 2% and 5% | 7% and 0% | 98% and 97% | 7% and 12% | 3% and 5%
CN1CCN2c3ccccc3Cc3ccccc3C2C1.Cl (stereo not given) [MIANSERIN HYDROCHLORIDE] | 78% | 28% and 19% | 65% and 71% | 2% and 1% | 5% and 4% | 2% and 3% | 21% | 97% and 98% | 5% and 9% | 4% and 2%

same assay, conditions: human, 48 h, 1 µM, compound concentration 1 uM

Structure (SMILES) | Total Cell Count
N[C@@]1(C(=O)O)CO[C@H]2[C@H](C(=O)O)[C@H]21 [LY-379268] | 348 and 178
CN1CCN2c3ccccc3Cc3ccccc3C2C1.Cl (stereo not given) [MIANSERIN HYDROCHLORIDE] | 269 and 206

same assay, conditions: human, 48 h, 10 µM, compound concentration 10 uM

Structure (SMILES) | Population Apoptotic (%) | Population Fragmented Nuclei (%) | Population Healthy Nuclei (%) | Population Hoechst High Intensity Objects (%) | Population Membrane Permeable-Phenotype (%) | Population Mitochondria Different-Phenotype (%) | Population Mitotic Cells (%) | Population Normal (%) | Population Pyknosed Nuclei (%) | Population Tubulin-Different-Phenotype (%)
N[C@@]1(C(=O)O)CO[C@H]2[C@H](C(=O)O)[C@H]21 [LY-379268] | 92% and 90% | 24% and 11% | 68% and 83% | 2% | 9% and 3% | 2% | 7% and 9% | 97% | 7% and 4% | 3%
CN1CCN2c3ccccc3Cc3ccccc3C2C1.Cl (stereo not given) [MIANSERIN HYDROCHLORIDE] | 91% and 87% | 18% and 15% | 71% and 73% | 4% and 2% | 4% | 2% and 3% | 8% and 12% | 95% and 97% | 9% and 11% | 1% and 2%

same assay, conditions: human, 48 h, 10 µM, compound concentration 10 uM

Structure (SMILES) | Total Cell Count
N[C@@]1(C(=O)O)CO[C@H]2[C@H](C(=O)O)[C@H]21 [LY-379268] | 383 and 228
CN1CCN2c3ccccc3Cc3ccccc3C2C1.Cl (stereo not given) [MIANSERIN HYDROCHLORIDE] | 397 and 285
